The species named for assay [1] is Rattus norvegicus. Kind of assay: Percentage suppression of the LH in castrated rat after 2 hr of doing.
For assay [2], the species on record is Rattus norvegicus. In words: Effective dose required for maximal release of histamine from rat peritoneal mast cells. It is filed as functional. The conditions noted are these: read-out: ED50 (the source's name). The method, boiled down: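 Rat peritoneal mast cells; histamine release measured. ED50 is the antagonist dose giving 50% of maximal histamine release, in micrograms per milliliter. All compounds tested as TFA salts.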

The species named for assay [3] is Rattus norvegicus. In words: In vitro antagonistic potency against release of luteinizing hormone (LH) from cultured rat pituitary cells. Format: functional. As to conditions: Pituitary gland cell, read-out: pA2 (converted). In short, it runs like this: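 Cultured rat pituitary cells, agonist-stimulated LH release. pA2 is the negative log of the antagonist concentration that makes a 2-fold higher agonist concentration necessary to release LH. Compounds tested as TFA salts.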

The structures appear in SMILES notation. Values after ≈ are worked out from the molar mass of the structure shown. Where a SMILES comes first, the peptide text is derived from it. [ ]: non-standard residue; d: D form. The star is where a group is joined. Propanoyl(3-(4-F-phenyl)) = O=C(CCc1ccc(F)cc1)*; Propanoyl(3-(4-Cl-Ph)) = O=C(CCc1ccc(Cl)cc1)*; dPhe(4-Cl) = N[C@H](Cc1ccc(Cl)cc1)C(=O)O; d1Nal = N[C@H](Cc1cccc2ccccc12)C(=O)O; d2Nal = N[C@H](Cc1ccc2ccccc2c1)C(=O)O; Lys(iPr) = CC(C)NCCCC[C@H](N)C(=O)O; NMeY = CN[C@@H](Cc1ccc(O)cc1)C(=O)O; d3Pal = N[C@H](Cc1cccnc1)C(=O)O; Nicotinoyl = O=C(c1cccnc1)* Some results are limits rather than exact numbers.

In turn, `CCNC(=O)[C@@H]1CCCN1C(=O)[C@H](CCCN=C(N)N)NC(=O)[C@H](CC(C)C)NC(=O)[C@@H](Cc1c[nH]c2ccccc12)NC(=O)[C@H](Cc1ccc(O)cc1)NC(=O)[C@H](CO)NC(=O)[C@@H](Cc1c[nH]c2ccccc12)NC(=O)CCc1ccc(F)cc1` displayed a Supression in the assay listed under Rattus norvegicus [1] of 88%.

With `CCNC(=O)[C@@H]1CCCN1C(=O)[C@H](CCCN=C(N)N)NC(=O)[C@H](CC(C)C)NC(=O)[C@@H](CCCCNC(=O)c1cccnc1)NC(=O)[C@H](Cc1ccc(O)cc1)N(C)C(=O)[C@H](CO)NC(=O)[C@@H](Cc1c[nH]c2ccccc12)NC(=O)CCc1ccc(F)cc1`, the EC50 in the assay listed under Rattus norvegicus [2] was less than 0.1 µg/mL. In the assay filed under Rattus norvegicus [1], this molecule yielded a Supression of 90%.

Consider `CC(=O)N[C@H](Cc1ccc2ccccc2c1)C(=O)N[C@H](Cc1ccc(Cl)cc1)C(=O)N[C@H](Cc1cccnc1)C(=O)N[C@@H](CO)C(=O)N(C)[C@@H](Cc1ccc(O)cc1)C(=O)N[C@H](CCCCNC(=O)c1cccnc1)C(=O)N[C@@H](CC(C)C)C(=O)N[C@@H](CCCCNC(C)C)C(=O)N1CCC[C@H]1C(=O)N[C@H](C)C(N)=O` (Ac-[d2Nal][dPhe(4-Cl)][d3Pal]S[NMeY][dK](Nicotinoyl)L[Lys(iPr)]P[dA]-NH2), for which, in the assay filed under Rattus norvegicus [2], the EC50 amounted to 10 µg/mL (≈ 6.51 µM).

Take `CCNC(=O)[C@@H]1CCCN1C(=O)[C@H](CCCN=C(N)N)NC(=O)[C@H](CC(C)C)NC(=O)[C@@H](Cc1c[nH]c2ccccc12)NC(=O)[C@H](Cc1ccc(O)cc1)NC(=O)[C@H](CO)NC(=O)[C@H](Cc1ccc(O)cc1)NC(=O)CCc1ccc(Cl)cc1` ({Propanoyl(3-(4-Cl-Ph))}-YSY[dW]LRP-NHEt): the Kb in the assay listed under Rattus norvegicus [3] is 0.851 nM.

On to `CCNC(=O)[C@@H]1CCCN1C(=O)[C@H](CCCN=C(N)N)NC(=O)[C@H](CC(C)C)NC(=O)[C@@H](Cc1c[nH]c2ccccc12)NC(=O)[C@H](Cc1ccc(O)cc1)NC(=O)[C@H](CO)NC(=O)[C@@H](Cc1ccc(O)cc1)NC(=O)CCc1ccc(Cl)cc1` ({Propanoyl(3-(4-Cl-Ph))}-[dY]SY[dW]LRP-NHEt), for which, in the assay listed under Rattus norvegicus [3], the Kb was 0.0832 nM.

Turning to `CC(C)C[C@H](NC(=O)[C@@H](CCCCNC(=O)c1cccnc1)NC(=O)[C@H](Cc1ccc(O)cc1)N(C)C(=O)[C@H](CO)NC(=O)[C@@H](Cc1cccc2ccccc12)NC(=O)CCc1ccc(F)cc1)C(=O)N[C@@H](CCCCNC(C)C)C(=O)N1CCC[C@H]1C(=O)N[C@H](C)C(N)=O` ({Propanoyl(3-(4-F-phenyl))}-[d1Nal]S[NMeY][dK](Nicotinoyl)L[Lys(iPr)]P[dA]-NH2) [listing 1 of 2 here], in the assay filed under Rattus norvegicus [3], the Kb is 0.00741 nM.

For the molecule `CC(C)C[C@H](NC(=O)[C@@H](CCCCNC(=O)c1cccnc1)NC(=O)[C@H](Cc1ccc(O)cc1)N(C)C(=O)[C@H](CO)NC(=O)[C@@H](Cc1cccc2ccccc12)NC(=O)CCc1ccc(F)cc1)C(=O)N[C@@H](CCCCNC(C)C)C(=O)N1CCC[C@H]1C(=O)N[C@H](C)C(N)=O` ({Propanoyl(3-(4-F-phenyl))}-[d1Nal]S[NMeY][dK](Nicotinoyl)L[Lys(iPr)]P[dA]-NH2) [listing 2 of 2 here], in the assay listed under Rattus norvegicus [2], the EC50 stood at 10.3 µg/mL (≈ 7.84 µM).

Values taken from ChEMBL document CHEMBL1127659, “In vitro and in vivo activities of reduced-size antagonists of luteinizing hormone-releasing hormone” (J Med Chem, 1994).
